The values below come from paper PMC4750707 (Antimicrobial Agents and Chemotherapy, 2016).

≈ marks a conversion by molar mass, not a printed value.

For one experiment, the system named is P. aeruginosa. In words: Broth microdilution MIC. The note with it: Pseudomonas aeruginosa. It is filed as cell-based. In short, it runs like this:
(§1)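 MICs by CLSI broth microdilution in cation-adjusted Mueller-Hinton broth. Strains grown in BHI broth at 35°C: E. coli K-12, P. aeruginosa 1771 and S. aureus ATCC 29213. H. influenzae Rd grown in BHI with Haemophilus test medium supplement (hemin and β-NAD, 15 μg/ml each).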
On the technique in general: Dilution methods test growth across graded concentrations, often in twofold steps.

In another experiment the test system is S. aureus. In words: Broth microdilution MIC. It is filed as cell-based. Particulars: Staphylococcus aureus, ATCC29213. In short, it runs like this: as §1
In another experiment the target is T1, E. coli PBP3 (Escherichia coli, UniProt P0AD68).
T1 sequence (P0AD68 1-588): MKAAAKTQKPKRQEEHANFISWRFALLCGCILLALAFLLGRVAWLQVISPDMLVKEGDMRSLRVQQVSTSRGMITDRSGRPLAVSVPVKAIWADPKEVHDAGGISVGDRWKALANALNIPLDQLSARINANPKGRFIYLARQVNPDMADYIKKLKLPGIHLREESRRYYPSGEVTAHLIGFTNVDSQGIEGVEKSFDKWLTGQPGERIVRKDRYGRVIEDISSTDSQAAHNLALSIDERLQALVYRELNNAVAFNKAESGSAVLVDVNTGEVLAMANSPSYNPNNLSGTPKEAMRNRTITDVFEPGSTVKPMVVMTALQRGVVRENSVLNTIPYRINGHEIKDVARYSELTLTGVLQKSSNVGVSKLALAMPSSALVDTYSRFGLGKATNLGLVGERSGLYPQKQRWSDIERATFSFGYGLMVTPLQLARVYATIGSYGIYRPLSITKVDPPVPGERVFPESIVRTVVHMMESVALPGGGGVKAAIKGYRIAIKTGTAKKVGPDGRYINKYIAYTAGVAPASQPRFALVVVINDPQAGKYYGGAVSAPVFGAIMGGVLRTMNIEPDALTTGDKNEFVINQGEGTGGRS
The experiment is described as follows: PBP competition assay with Bocillin FL. It counts as binding. Summed up:
(§2)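 E. coli K-12 or P. aeruginosa 1771 grown in BHI at 35°C to A600 ~1.5. Cells in 50 mM phosphate pH 7.0 were French-pressed; membranes pelleted at 150,000 × g. Membranes (10–20 μg protein) were pre-incubated with test compound 10 min at 30°C, then Bocillin FL (100 μM final) 20 min. SDS-PAGE, fluorescence scan. IC50 in μg/ml from ≥8 concentrations versus no-drug control.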

The target in a further experiment is E. coli PBP4 (Escherichia coli, UniProt P24228). In words: PBP competition assay with Bocillin FL. It counts as binding. In short, it runs like this: as §2
The test system of a further experiment is E. coli PBP5/6. In words: PBP competition assay with Bocillin FL. It is filed as binding, Escherichia coli. Particulars: E. coli K-12 membranes; Bocillin FL 100 μM. In short, it runs like this:
as §2

In the next experiment the target is T2, P. aeruginosa PBP2 (Pseudomonas aeruginosa, UniProt Q9X6V3).
T2 sequence (Q9X6V3 1-646): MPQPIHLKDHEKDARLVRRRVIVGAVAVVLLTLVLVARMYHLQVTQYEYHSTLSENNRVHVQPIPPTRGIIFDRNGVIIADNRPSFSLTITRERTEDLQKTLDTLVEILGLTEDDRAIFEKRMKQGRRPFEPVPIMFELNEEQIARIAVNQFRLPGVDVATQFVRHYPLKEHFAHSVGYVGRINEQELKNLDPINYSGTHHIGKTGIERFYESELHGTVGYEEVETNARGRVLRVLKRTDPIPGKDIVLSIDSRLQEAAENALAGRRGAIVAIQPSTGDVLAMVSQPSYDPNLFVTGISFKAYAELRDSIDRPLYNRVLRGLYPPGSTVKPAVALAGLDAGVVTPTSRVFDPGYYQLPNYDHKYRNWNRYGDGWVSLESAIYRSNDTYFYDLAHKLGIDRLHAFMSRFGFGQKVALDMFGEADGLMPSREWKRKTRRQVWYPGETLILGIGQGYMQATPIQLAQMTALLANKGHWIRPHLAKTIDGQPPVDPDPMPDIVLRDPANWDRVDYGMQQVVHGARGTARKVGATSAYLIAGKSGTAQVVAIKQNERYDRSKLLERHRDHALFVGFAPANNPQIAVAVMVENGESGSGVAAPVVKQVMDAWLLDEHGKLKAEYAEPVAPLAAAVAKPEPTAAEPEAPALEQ
In words: PBP competition assay with Bocillin FL. It is filed as binding. Summed up: as §2

Another experiment concerns the target P. aeruginosa PBP3 (Pseudomonas aeruginosa, UniProt G3XD46). The experiment is described as follows: PBP competition assay with Bocillin FL. It is filed as binding.
The target of another experiment is S. pneumoniae PBP2a/b. In words: PBP competition assay with Bocillin FL. It is filed as binding, Streptococcus pneumoniae. Particulars: S. pneumoniae R6 membranes; Bocillin FL 100 μM. Summed up:
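S. pneumoniae R6 was grown on blood agar at 37°C under 5% CO2, then in BHI with agitation to A600 ~1.0. Cells in KPN buffer pH 7.5 were lysozyme-treated and French-pressed; membranes (30–40 μg protein) were used. Test compound 10 min at 30°C, then Bocillin FL 100 μM final for 20 min. SDS-PAGE fluorescence; IC50 from three assays of six concentrations.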

A further experiment addresses S. aureus PBP2 (Staphylococcus aureus, UniProt Q9R744). The experiment is described as follows: PBP competition assay with Bocillin FL. It is filed as binding. Summed up:
(§3)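 S. aureus ATCC 29213 membranes were prepared in KPN buffer pH 7.5. Lysis used lysostaphin 400 μg/ml for 1 h at 37°C plus protease inhibitors, DNase and RNase, then French press. Membranes (10–20 μg protein) received test compound for 10 min at 30°C, then Bocillin FL 100 μM final for 20 min. SDS-PAGE band volumes; IC50 from three assays of six concentrations versus no-drug control.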

In a further experiment the target is S. aureus PBP3 (Staphylococcus aureus, UniProt Q9XDB3). The experiment is described as follows: PBP competition assay with Bocillin FL. It counts as binding. Summed up:
as §3

In another experiment the target is T3, S. aureus PBP4 (Staphylococcus aureus, UniProt P72355).
T3 sequence (P72355 25-431): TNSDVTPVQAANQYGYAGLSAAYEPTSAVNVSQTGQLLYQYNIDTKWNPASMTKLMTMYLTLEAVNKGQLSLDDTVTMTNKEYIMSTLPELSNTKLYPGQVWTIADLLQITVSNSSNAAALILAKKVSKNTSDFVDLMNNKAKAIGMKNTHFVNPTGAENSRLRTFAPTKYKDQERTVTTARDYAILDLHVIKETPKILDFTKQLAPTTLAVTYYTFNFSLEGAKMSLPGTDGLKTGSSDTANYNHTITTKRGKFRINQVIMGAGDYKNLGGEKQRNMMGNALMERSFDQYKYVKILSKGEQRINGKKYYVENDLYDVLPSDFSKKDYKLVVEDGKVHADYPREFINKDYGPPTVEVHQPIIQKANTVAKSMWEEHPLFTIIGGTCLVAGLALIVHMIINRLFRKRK
The experiment is described as follows: PBP competition assay with Bocillin FL. It counts as binding.

As a reminder, the MIC is the least concentration at which growth counts as inhibited. The term IC50 denotes the concentration that gives 50% inhibition. A high value points to lower potency. Take `NC(=O)[C@@H]1CC[C@@H]2CN1C(=O)N2OS(=O)(=O)O` [AVI, avibactam]: the MIC in the experiment on P. aeruginosa is greater than 128 µg/mL; with S. aureus, 256 µg/mL (≈ 965 µM). For the same molecule, the IC50 at E. coli PBP3 was greater than 49 µM; on E. coli PBP4, greater than 49 µM; on P. aeruginosa PBP2, 4.15 µM; at P. aeruginosa PBP3, 6.79 µM; on S. aureus PBP2 it was 192 µM; at S. aureus PBP3, 588 µM. Moreover, at S. aureus PBP4, the IC50 was greater than 965 µM. Also, the “Relative binding (IC50) for PBP 5/6” value in the experiment on E. coli PBP5/6 is greater than 13 µg/mL. In addition, the “Relative binding (IC50) for PBP 2a/b” value on S. pneumoniae PBP2a/b is greater than 64 µg/mL.

Turning to `CC(C)(O/N=C(\C(=O)N[C@@H]1C(=O)N2C(C(=O)[O-])=C(C[n+]3ccccc3)CS[C@H]12)c1csc(N)n1)C(=O)O` [CAZ, ceftazidime], the MIC against P. aeruginosa came out at 4 µg/mL (≈ 7.32 µM); against S. aureus, 16 µg/mL (≈ 29.3 µM). For the same molecule, the IC50 on E. coli PBP3 was 0.366 µM; at E. coli PBP4, greater than 45.7 µM; on P. aeruginosa PBP2, greater than 45.7 µM; on P. aeruginosa PBP3, 0.0732 µM; at S. aureus PBP2, 1.28 µM; at S. aureus PBP3 it was greater than 14.6 µM. Moreover, at S. aureus PBP4, the IC50 is greater than 14.6 µM. Further, in the experiment on E. coli PBP5/6, the “Relative binding (IC50) for PBP 5/6” value is greater than 25 µg/mL. For the same molecule, at S. aureus PBP4 (S. aureus membranes, in presence of avibactam fixed at 4 μg/ml), the “Binding to S. aureus PBP4 revealed by reduction of Bocillin FL labeling” value is “affinity for PBP4 was much lower”.

Consider `CC1(C)S[C@@H]2[C@H](/N=C/N3CCCCCC3)C(=O)N2[C@H]1C(=O)O` [MEC, amdinocillin], for which the figures for the 50% inhibitory concentration (IC50) on E. coli PBP3, at E. coli PBP4 and on P. aeruginosa PBP2 were greater than 39.9 µM, greater than 39.9 µM and 0.645 µM, respectively.
